ChEMBL document CHEMBL1153836, “Effects of human immunodeficiency virus protease inhibitors on the intestinal absorption of tenofovir disoproxil fumarate in vitro” (Antimicrob Agents Chemother, 2007)
The source made the active and inactive calls. The rule behind the calls is not given here.

What was measured:
[1] = system: Caco-2; test: Increase in P-glycoprotein-mediated tenofovir disoproxil fumarate permeation from apical to basolateral side of human Caco-2 cells at 20 uM; type: cell-based
Procedure, shortened: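 Caco-2 monolayers were preincubated 30 min with 20 µM PI in transport buffer, then given fresh buffer with inhibitor plus TDF on the apical side. […] Duplicates; mean ± SD of three independent experiments.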

[2] = system: Caco-2; test: Increase in P-glycoprotein-mediated forward permeation of tenofovir disoproxil fumarate in human Caco-2 cells at 2 uM; type: cell-based
[3] = target: ATP-dependent translocase ABCB1 (Homo sapiens, UniProt P08183); test: Inhibition of human MDR1-dependent accumulation of calcein-AM expressed in MDCK2 cells; type: cell-based, MDCK-II; settings: for Activity: human, mdck-ii
Sequence of ATP-dependent translocase ABCB1 (P08183 whole entry): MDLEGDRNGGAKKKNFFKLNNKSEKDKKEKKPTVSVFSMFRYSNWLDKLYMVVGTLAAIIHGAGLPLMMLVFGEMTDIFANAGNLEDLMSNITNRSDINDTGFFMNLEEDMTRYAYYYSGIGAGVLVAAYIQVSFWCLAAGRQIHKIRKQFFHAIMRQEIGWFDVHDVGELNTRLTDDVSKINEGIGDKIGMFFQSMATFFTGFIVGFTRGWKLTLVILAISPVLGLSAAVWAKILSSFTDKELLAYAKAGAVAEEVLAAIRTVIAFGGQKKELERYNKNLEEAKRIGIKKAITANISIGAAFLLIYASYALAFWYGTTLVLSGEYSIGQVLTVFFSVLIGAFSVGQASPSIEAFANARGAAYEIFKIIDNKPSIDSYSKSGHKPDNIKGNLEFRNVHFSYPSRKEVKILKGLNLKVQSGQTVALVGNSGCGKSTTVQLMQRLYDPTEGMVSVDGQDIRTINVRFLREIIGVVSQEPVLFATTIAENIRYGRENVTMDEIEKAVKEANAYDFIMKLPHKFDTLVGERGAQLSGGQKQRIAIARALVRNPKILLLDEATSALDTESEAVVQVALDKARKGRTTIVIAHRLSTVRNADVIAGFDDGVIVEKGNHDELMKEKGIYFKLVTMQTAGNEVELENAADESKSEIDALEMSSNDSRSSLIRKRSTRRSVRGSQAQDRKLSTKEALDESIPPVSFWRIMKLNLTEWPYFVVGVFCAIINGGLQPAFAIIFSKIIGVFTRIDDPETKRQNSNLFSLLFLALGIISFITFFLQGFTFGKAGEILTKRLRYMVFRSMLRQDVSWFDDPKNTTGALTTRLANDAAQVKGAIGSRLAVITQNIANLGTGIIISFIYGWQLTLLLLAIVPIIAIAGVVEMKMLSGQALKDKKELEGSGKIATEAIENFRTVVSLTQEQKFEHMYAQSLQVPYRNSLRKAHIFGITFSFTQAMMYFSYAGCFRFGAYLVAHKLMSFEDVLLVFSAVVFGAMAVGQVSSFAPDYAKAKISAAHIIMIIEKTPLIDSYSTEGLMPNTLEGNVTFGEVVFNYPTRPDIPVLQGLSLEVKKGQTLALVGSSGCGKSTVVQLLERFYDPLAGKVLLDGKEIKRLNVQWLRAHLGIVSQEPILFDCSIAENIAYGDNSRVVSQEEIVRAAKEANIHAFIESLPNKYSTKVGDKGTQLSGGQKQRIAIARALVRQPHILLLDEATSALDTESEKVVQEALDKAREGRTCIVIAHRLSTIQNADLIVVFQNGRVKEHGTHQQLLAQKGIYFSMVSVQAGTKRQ
Procedure, shortened: (§1)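 Parental and MDR1-transfected MDCKII cells received calcein-AM together with PI (seven twofold dilutions from 50 µM, no serum proteins). Intracellular calcein fluorescence was read in a 96-well format. Percent increase in fluorescence was fitted to a hyperbolic curve for IC50. Duplicates; 3–10 independent assays.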

[4] = system: Homo sapiens; test: Effect on tenofovir disoproxil fumarate metabolism in ritonavir booster drug treated HIV infected patient assessed as change in plasma AUC of tenofovir at 400 mg, po, BID co-administered with 300 mg once daily dose of tenofovir disoproxil fumarate; type: ADME, organism-based; settings: in vivo
[5] = system: Homo sapiens; test: Effect on tenofovir disoproxil fumarate metabolism in HIV infected patient assessed as change in plasma Cmax of tenofovir at 400 mg, po, BID co-administered with 300 mg once daily dose of tenofovir disoproxil fumarate; type: ADME, organism-based; settings: in vivo
[6] = system: Homo sapiens; test: Effect on tenofovir disoproxil fumarate metabolism in HIV infected patient assessed as change in plasma Cmin of tenofovir at 400 mg, po, BID co-administered with 300 mg once daily dose of tenofovir disoproxil fumarate; type: ADME, organism-based; settings: in vivo
[7] = species: Homo sapiens; test: Inhibition of esterase mediated-hydrolysis of tenofovir disoproxil fumarate in human intestinal sub cellular fraction S9 at 2 uM after 30 mins
Procedure, shortened: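 Reactions were stopped at 30 and 60 min with 67% acetonitrile, and TDF was measured by LC/MS/MS. Degradation rate came from a single-exponential fit, expressed as percent inhibition versus DMSO. Duplicates; three to six independent experiments.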

[8] = target: T1, MDR1 (ABCB1, P-glycoprotein) (Homo sapiens, UniProt P08183); test: Inhibition of human MDR1-dependent accumulation of calcein-AM expressed in MDCK2 cells at 20 uM; type: cell-based, MDCK-II; settings: MDCK2 cells expressing human MDR1, probe calcein-AM
T1 sequence (P08183 whole entry): as above

[9] = target: T1, MDR1 (ABCB1, P-glycoprotein); test: Inhibition of human MDR1-dependent accumulation of calcein-AM expressed in MDCK2 cells at 50 uM; type: cell-based, MDCK-II; design: activity at 50 µM: scale not given: the % may be the effect or the level left; settings: MDCK2 cells expressing human MDR1, probe calcein-AM; procedure, shortened: as §1
[10] = system: Caco-2; test: Ratio of permeability from basolateral to apical side over apical to basolateral side in human Caco-2 cells at 1 uM; type: ADME, cell-based; settings: caco-2, 1 µM
Procedure, shortened: (§2)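 Confluent Caco-2 monolayers dosed with TDF (1–1,000 µM) on the apical or basolateral side at 37°C, 5% CO2. […] Efflux ratio = B-to-A Papp / A-to-B Papp. Two independent experiments in duplicate.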

[11] = system: Caco-2; test: Ratio of permeability from basolateral to apical side over apical to basolateral side in human Caco-2 cells at 1000 uM; type: ADME, cell-based; settings: caco-2, 1000 µM; procedure, shortened: as §2
[12] = system: Caco-2; test: Increase in P-glycoprotein-mediated forward permeation of tenofovir disoproxil fumarate in human Caco-2 cells at 10 uM; type: cell-based
[13] = species: Homo sapiens; test: Inhibition of esterase mediated-hydrolysis of tenofovir disoproxil fumarate in human intestinal sub cellular fraction S9 assessed as rate of tenofovir disoproxil fumarate degradation at 10 uM after 30 mins
Procedure, shortened: (§3)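 Human intestinal S9 at 1 mg/ml protein; TDF 2 µM incubated with or without inhibitor (10, 50 or 100 µM) at 37°C in duplicate. Reactions were stopped at 30 and 60 min with 67% acetonitrile, protein removed by centrifugation, and TDF measured by LC/MS/MS. The degradation rate came from a single-exponential-decay fit.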

[14] = species: Homo sapiens; test: Inhibition of esterase mediated-hydrolysis of tenofovir disoproxil fumarate in human intestinal sub cellular fraction S9 assessed as rate of tenofovir disoproxil fumarate degradation at 50 uM after 30 mins; procedure, shortened: as §3
[15] = species: Homo sapiens; test: Inhibition of esterase mediated-hydrolysis of tenofovir disoproxil fumarate in human intestinal sub cellular fraction S9 assessed as rate of tenofovir disoproxil fumarate degradation at 100 uM after 30 mins; procedure, shortened: as §3
[16] = system: Homo sapiens; test: Effect on tenofovir disoproxil fumarate metabolism in ritonavir booster drug treated healthy human assessed as change in plasma AUC of tenofovir at 300 mg, po, BID co-administered with 300 mg once daily dose of tenofovir disoproxil fumarate; type: ADME, organism-based; settings: in vivo
[17] = system: Homo sapiens; test: Effect on tenofovir disoproxil fumarate metabolism in ritonavir booster drug treated healthy human assessed as change in plasma Cmax of tenofovir at 300 mg, po, BID co-administered with 300 mg once daily dose of tenofovir disoproxil fumarate; type: ADME, organism-based; settings: in vivo
[18] = system: Homo sapiens; test: Effect on tenofovir disoproxil fumarate metabolism in ritonavir booster drug treated healthy human assessed as change in plasma Cmin of tenofovir at 300 mg, po, BID co-administered with 300 mg once daily dose of tenofovir disoproxil fumarate; type: ADME, organism-based; settings: in vivo
[19] = system: Homo sapiens; test: Effect on tenofovir disoproxil fumarate metabolism in ritonavir booster drug treated healthy human assessed as change in plasma Cmax of tenofovir at 500 mg, po, BID co-administered with 300 mg once daily dose of tenofovir disoproxil fumarate; type: ADME, organism-based; settings: in vivo
[20] = system: Homo sapiens; test: Effect on tenofovir disoproxil fumarate metabolism in ritonavir booster drug treated healthy human assessed as change in plasma Cmax of tenofovir at 750 mg, po, BID co-administered with 300 mg once daily dose of tenofovir disoproxil fumarate; type: ADME, organism-based; settings: in vivo
[21] = system: Homo sapiens; test: Effect on tenofovir disoproxil fumarate metabolism in ritonavir booster drug treated healthy human assessed as change in plasma AUC of tenofovir at 1000 mg, po, BID co-administered with 300 mg once daily dose of tenofovir disoproxil fumarate; type: ADME, organism-based; settings: in vivo
[22] = system: Homo sapiens; test: Effect on tenofovir disoproxil fumarate metabolism in ritonavir booster drug treated healthy human assessed as change in plasma Cmax of tenofovir at 1000 mg, po, BID co-administered with 300 mg once daily dose of tenofovir disoproxil fumarate; type: ADME, organism-based; settings: in vivo
[23] = system: Homo sapiens; test: Effect on tenofovir disoproxil fumarate metabolism in ritonavir booster drug treated healthy human assessed as change in plasma Cmin of tenofovir at 1000 mg, po, BID co-administered with 300 mg once daily dose of tenofovir disoproxil fumarate; type: ADME, organism-based; settings: in vivo
[24] = system: Homo sapiens; test: Effect on tenofovir disoproxil fumarate metabolism in ritonavir booster drug treated healthy human assessed as change in plasma Cmin of tenofovir at 1250 mg, po, BID co-administered with 300 mg once daily dose of tenofovir disoproxil fumarate; type: ADME, organism-based; settings: in vivo
[25] = system: Homo sapiens; test: Effect on tenofovir disoproxil fumarate metabolism in ritonavir booster drug treated healthy human assessed as change in plasma AUC of tenofovir at 300 mg, po, QD co-administered with 300 mg once daily dose of tenofovir disoproxil fumarate; type: ADME, organism-based; settings: in vivo
[26] = system: Homo sapiens; test: Effect on tenofovir disoproxil fumarate metabolism in ritonavir booster drug treated healthy human assessed as change in plasma Cmax of tenofovir at 300 mg, po, QD co-administered with 300 mg once daily dose of tenofovir disoproxil fumarate; type: ADME, organism-based; settings: in vivo
[27] = system: Homo sapiens; test: Effect on tenofovir disoproxil fumarate metabolism in ritonavir booster drug treated healthy human assessed as change in plasma Cmin of tenofovir at 300 mg, po, QD co-administered with 300 mg once daily dose of tenofovir disoproxil fumarate; type: ADME, organism-based; settings: in vivo
[28] = system: Homo sapiens; test: Effect on tenofovir disoproxil fumarate metabolism in ritonavir booster drug treated healthy human assessed as change in plasma AUC of tenofovir at 1400 mg, po, BID co-administered with 300 mg once daily dose of tenofovir disoproxil fumarate; type: ADME, organism-based; settings: in vivo
[29] = system: Homo sapiens; test: Effect on tenofovir disoproxil fumarate metabolism in ritonavir booster drug treated healthy human assessed as change in plasma Cmax of tenofovir at 700 mg, po, BID co-administered with 300 mg once daily dose of tenofovir disoproxil fumarate; type: ADME, organism-based; settings: in vivo
[30] = system: Homo sapiens; test: Effect on tenofovir disoproxil fumarate metabolism in ritonavir booster drug treated healthy human assessed as change in plasma Cmax of tenofovir at 1400 mg, po, BID co-administered with 300 mg once daily dose of tenofovir disoproxil fumarate; type: ADME, organism-based; settings: in vivo
[31] = system: Homo sapiens; test: Effect on tenofovir disoproxil fumarate metabolism in ritonavir booster drug treated healthy human assessed as change in plasma Cmin of tenofovir at 1400 mg, po, BID co-administered with 300 mg once daily dose of tenofovir disoproxil fumarate; type: ADME, organism-based; settings: in vivo
[32] = system: Homo sapiens; test: Effect on tenofovir disoproxil fumarate metabolism in ritonavir booster drug treated healthy human assessed as change in plasma Cmax of tenofovir at 800 mg, po, TID co-administered with 300 mg once daily dose of tenofovir disoproxil fumarate; type: ADME, organism-based; settings: in vivo

In the case of `Cc1cccc(C)c1OCC(=O)N[C@@H](Cc1ccccc1)[C@@H](O)C[C@H](Cc1ccccc1)NC(=O)[C@H](C(C)C)N1CCCNC1=O` [LOPINAVIR], the Activity [1] is reported as “Active”, the Activity [2] is reported as 100% and the Activity [3] is reported as “Dose-dependent effect”. The Activity [4] was 32%, the Activity [5] was 15% and the Activity [6] was 51%. For the same compound, the Activity [7] was “Active” and the inhibition at 20 µM [8] was 50%.

With `CC(C)c1nc(CN(C)C(=O)N[C@H](C(=O)N[C@@H](Cc2ccccc2)C[C@H](O)[C@H](Cc2ccccc2)NC(=O)OCc2cncs2)C(C)C)cs1` the Activity [1] was “Active” and the Activity [7] was “Active”.

With `CC(C)CN(C[C@@H](O)[C@H](Cc1ccccc1)NC(=O)O[C@H]1CCOC1)S(=O)(=O)c1ccc(N)cc1` the inhibition at 50 µM [9] was ≤ 25% and the Activity [7] was “Active”.

`CC(C)OC(=O)OCOP(=O)(CO[C@H](C)Cn1cnc2c(N)ncnc21)OCOC(=O)OC(C)C.O=C(O)/C=C/C(=O)O` [TENOFOVIR DISOPROXIL FUMARATE] showed a Ratio [10] of 25, a Ratio [11] of 2.6 and a fold change (FC) [12] of 1.4. It also gave a fold change (FC) [2] of 2.5, an Activity [13] of 0.021 min⁻¹ and an Activity [14] of 0.016 min⁻¹. For the same compound, the Activity [15] was 0.012 min⁻¹.

With `CC(C)CN(C[C@@H](O)[C@H](Cc1ccccc1)NC(=O)O[C@H]1CO[C@H]2OCC[C@H]21)S(=O)(=O)c1ccc(N)cc1` the activity at 50 µM ([9]; read-out: Activity) was 15%, the IC50 [3] was > 100 µM and the Activity [16] was 22%. The Activity [17] was 24%, the Activity [18] was 37% and the inhibition [7] was < 40%.

In the case of `CCC[C@@]1(CCc2ccccc2)CC(O)=C([C@H](CC)c2cccc(NS(=O)(=O)c3ccc(C(F)(F)F)cn3)c2)C(=O)O1`, the Activity [19] is reported as -23% and the Activity [20] is reported as -38%.

For `CC(C)(C)NC(=O)[C@@H]1C[C@@H]2CCCC[C@@H]2CN1C[C@@H](O)[C@H](Cc1ccccc1)NC(=O)[C@H](CC(N)=O)NC(=O)c1ccc2ccccc2n1`, the Activity [1] was “Active”, the Activity [3] was “Dose-dependent effect” and the Activity [21] was 14%. For the same compound, the Activity [22] was 15%, the Activity [23] was 23% and the Activity [7] was “Active”.

`Cc1c(O)cccc1C(=O)N[C@@H](CSc1ccccc1)[C@H](O)CN1C[C@H]2CCCC[C@H]2C[C@H]1C(=O)NC(C)(C)C` was tested, and the Activity [3] was “Dose-dependent effect”, the Activity [24] was 9% and the Activity [7] was “Active”. It also gave an inhibition at 20 µM [8] of 50%.

With `COC(=O)N[C@H](C(=O)N[C@@H](Cc1ccccc1)[C@@H](O)CN(Cc1ccc(-c2ccccn2)cc1)NC(=O)[C@@H](NC(=O)OC)C(C)(C)C)C(C)(C)C` [ATAZANAVIR] the Activity [1] was “Active”, the IC50 [3] was 67.8 µM and the Activity [3] was “Dose-dependent effect”. It also gave an Activity [25] of 37%, an Activity [26] of 34% and an Activity [27] of 29%. For the same compound, the Activity [7] was “Active”.

For `CC(C)CN(C[C@@H](OP(=O)(O)O)[C@H](Cc1ccccc1)NC(=O)O[C@H]1CCOC1)S(=O)(=O)c1ccc(N)cc1` [FOSAMPRENAVIR], the Activity [28] was -15%, the Activity [29] was -18% and the Activity [30] was -25%. For the same compound, the Activity [31] was -12%.

For `Cc1nc(COc2ccc(C[C@H](NC(=O)O[C@H]3CO[C@H]4OCC[C@H]43)[C@H](O)CN(CC(C)C)S(=O)(=O)c3ccc4c(c3)OCO4)cc2)cs1` [BRECANAVIR], the IC50 [3] was 24.1 µM, the Activity [3] was “Dose-dependent effect” and the Activity [16] was 32%. For the same compound, the Activity [17] was 24%, the inhibition [7] was “Active” and the inhibition at 20 µM [8] was 50%.

In the case of `CC(C)(C)NC(=O)[C@@H]1CN(Cc2cccnc2)CCN1C[C@@H](O)C[C@@H](Cc1ccccc1)C(=O)N[C@H]1c2ccccc2C[C@H]1O.O`, the inhibition at 50 µM [9] is reported as ≤ 25%, the Activity [32] is reported as 14% and the inhibition [7] is reported as < 40%.
